Assay results taken from ChEMBL document CHEMBL4184142, “A Naturally Occurring Isoform-Specific Probe for Highly Selective and Sensitive Detection of Human Cytochrome P450 3A5” (J Med Chem, 2017).

B1: Cytochrome P450 3A5 (Homo sapiens) (protein)
chain: MDLIPNLAVETWLLLAVSLVLLYLYGTRTHGLFKRLGIPGPTPLPLLGNVLSYRQGLWKFDTECYKKYGKMWGTYEGQLPVLAITDPDVIRTVLVKECYSVFTNRRSLGPVGFMKSAISLAEDEEWKRIRSLLSPTFTSGKLKEMFPIIAQYGDVLVRNLRREAEKGKPVTLKDIFGAYSMDVITGTSFGVNIDSLNNPQDPFVESTKKFLKFGFLDPLFLSIILFPFLTPVFEALNVSLFPKDTINFLSKSVNRMKKSRLNDKQKHRLDFLQLMIDSQNSKETESHKALSDLELAAQSIIFIFAGYETTSSVLSFTLYELATHPDVQQKLQKEIDAVLPNKAPPTYDAVVQMEYLDMVVNETLRLFPVAIRLERTCKKDVEINGVFIPKGSMVVIPTYALHHDPKYWTEPEEFRPERFSKKKDSIDPYIYTPFGTGPRNCIGMRFALMNMKLALIRVLQNFSFKPCKETQIPLKLDTQGLLQPEKPIVLKVDSRDGTLSGE

Legend:
Cytochrome P450 3A4 [1] = target: T1, Cytochrome P450 3A4 (Homo sapiens, UniProt P08684); experiment: Substrate activity at CYP3A4 (unknown origin) assessed as enzyme-mediated compound turnover assessed per pmol protein at 10 uM; assay type: ADME
Cytochrome P450 3A5 [2] = target: T2, Cytochrome P450 3A5 (Homo sapiens, UniProt P20815); experiment: Substrate activity at CYP3A5 (unknown origin) assessed as enzyme-mediated compound turnover assessed per pmol protein at 10 uM; assay type: ADME
Cytochrome P450 3A5 [3] = target: T2, Cytochrome P450 3A5; experiment: Substrate activity at CYP3A5 in human HepG2 cell s9 fractions assessed as enzyme-mediated benzoic acid (6R,7S)-2,6,10-trihydroxy-1,3,11,12-tetramethoxy-6,7-dimethyl-5,6,7,8-tetrahydro-dibenzo[a,c]cycloocten-5-yl ester formation at 50 uM after 60 mins by LC-MS/MS analysis; assay type: ADME, S9 Fraction; conditions: s9, 1 h
Method in brief: (§1)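 HepG2 or Caco-2 cells grown to 90% confluence in 75 cm2 flasks, trypsinized, sonicated in ice-cold PBS. S9 taken as the 9000g 20-min supernatant, protein by BCA. Incubated with 50 μM substrate and NADPH-generating system, pH 7.4 phosphate, 37 °C for 60 min. Stopped with ice-cold methanol, then centrifuged.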

[4] = Drug metabolism in human liver microsomes assessed as Vmax for 2-O-demethylation; assay type: ADME, microsome
Method in brief: (§2)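 Pooled HLM at 0.4 mg/mL incubated 20 min at 37 °C with substrate at 2, 5, 10, 20, 50, 100, 200 μM. Buffer was 100 mM potassium phosphate pH 7.4 with an NADPH-generating system, methanol 1% (v/v) final, 3 min preincubation. Reaction stopped with ice-cold methanol; 2-O-demethylated metabolite read by UFLC-DAD. Apparent Km and Vmax from nonlinear regression; three experiments in duplicate.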

Cytochrome P450 3A4 [5] = target: T1, Cytochrome P450 3A4; experiment: Substrate activity at recombinant human CYP3A4 expressed in bactosomes assessed as intrinsic clearance by measuring ratio of Vmax/Km for 2-O-demethylation assessed per pmol protein; assay type: ADME; conditions: recombinant enzyme
Method in brief: (§3)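 Bactosome rhCYP3A4 (40 nM, 20 min) or rhCYP3A5 (20 nM, 5 min) incubated at 37 °C with substrate at 2–200 μM in 100 mM potassium phosphate pH 7.4 with NADPH-generating system, 1% methanol. Stopped with ice-cold methanol, demethylated metabolite quantified by UFLC-DAD. Km and Vmax from nonlinear regression; CLint = Vmax/Km. Three experiments in duplicate.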

Cytochrome P450 3A5 [6] = target: Cytochrome P450 3A5 (Homo sapiens, UniProt P20815, F210L); experiment: (§4) Substrate activity at full length CYP3A5 F210L mutant (unknown origin) expressed in […] assessed as enzyme-mediated benzoic acid (6R,7S)-2,6,10-trihydroxy-1,3,11,12-tetramethoxy-6,7-dimethyl-5,6,7,8-tetrahydro-dibenzo[a,c]cycloocten-5-yl ester formation after 60 mins in presence of NADPH by UFLC-DAD analysis relative to wild type CYP3A5; assay type: ADME, cell-based; conditions: s9, 1 h
Method in brief: (§5)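 Full-length CYP3A4/CYP3A5 cDNA mutants transfected into COS-7 cells (4 μg plasmid per well). After 24 h, cells were sonicated and S9 fractions prepared (9000g supernatant). Incubation: 5 mg/mL S9 and 50 μM substrate in 100 mM potassium phosphate pH 7.4 with NADPH-generating system, 37 °C, 60 min. Stopped with methanol, metabolite quantified by UFLC-DAD.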

[7] = Drug metabolism in human liver microsomes assessed as Km for 2-O-demethylation; assay type: ADME, microsome; method in brief: as §2
[8] = Intrinsic clearance in human liver microsomes assessed per mg liver microsome; assay type: ADME
Method in brief: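 HLM at 0.4 mg/mL, 20 min at 37 °C, in 100 mM potassium phosphate pH 7.4 with NADPH-generating system (1 mM NADP+, 10 mM glucose-6-phosphate, 1 unit/mL G6PDH, 4 mM MgCl2). Substrate at 2–200 μM, 1% methanol. Km and Vmax from nonlinear regression. CLint = Vmax/Km. Three experiments in duplicate, mean ± SD.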

[9] = Drug metabolism in S9 fractions (unknown origin) assessed as benzoic acid (6R,7S)-2,6,10-trihydroxy-1,3,11,12-tetramethoxy-6,7-dimethyl-5,6,7,8-tetrahydro-dibenzo[a,c]cycloocten-5-yl ester formation in presence of UDP-glucuronic acid by UFLC-DAD analysis; assay type: ADME, subcellular, S9 fraction
Cytochrome P450 3A5 [10] = target: T2, Cytochrome P450 3A5; experiment: Substrate activity at CYP3A5 in human Caco2 cell s9 fractions assessed as enzyme-mediated benzoic acid (6R,7S)-2,6,10-trihydroxy-1,3,11,12-tetramethoxy-6,7-dimethyl-5,6,7,8-tetrahydro-dibenzo[a,c]cycloocten-5-yl ester formation at 50 uM after 60 mins by LC-MS/MS analysis; assay type: ADME, S9 Fraction; conditions: s9, 1 h; method in brief: as §1
[11] = Drug metabolism in s9 fractions (unknown origin) assessed as benzoic acid (6R,7S)-2,6,10-trihydroxy-1,3,11,12-tetramethoxy-6,7-dimethyl-5,6,7,8-tetrahydro-dibenzo[a,c]cycloocten-5-yl ester formation in presence of 3'-phosphoadenosine-5'-phosphosulfate by UFLC-DAD analysis; assay type: ADME, subcellular, S9 fraction
HepG2 = experiment: Cytotoxicity against human HepG2 cells at 300 uM by CCK-8 assay; assay type: cell-based; conditions: hepg2, 300 µM
Method in brief: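 HepG2 viability after exposure measured with CCK-8 kit. Cells grown in complete DMEM with 10% FCS.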

Cytochrome P450 3A5 [12] = target: T2, Cytochrome P450 3A5; experiment: Substrate activity at CYP3A5 in human liver microsomes assessed as enzyme-mediated benzoic acid (6R,7S)-2,6,10-trihydroxy-1,3,11,12-tetramethoxy-6,7-dimethyl-5,6,7,8-tetrahydro-dibenzo[a,c]cycloocten-5-yl ester formation at 5 uM by LC-MS/MS analysis; assay type: ADME
Cytochrome P450 3A4 [13] = target: Cytochrome P450 3A4 (Homo sapiens, UniProt P08684, L210F); experiment: as §4, with “CYP3A4 L210F” for “CYP3A5 F210L”, “analysis” for “analysis relative to”, “CYP3A4” for “CYP3A5”; assay type: cell-based; conditions: 1 h; method in brief: as §5
[14] = Drug metabolism in s9 fractions (unknown origin) assessed as benzoic acid (6R,7S)-2,6,10-trihydroxy-1,3,11,12-tetramethoxy-6,7-dimethyl-5,6,7,8-tetrahydro-dibenzo[a,c]cycloocten-5-yl ester formation in presence of S-adenosyl-L-methionine by UFLC-DAD analysis; assay type: ADME, subcellular, S9 fraction
Cytochrome P450 3A5 [15] = target: T2, Cytochrome P450 3A5; experiment: Substrate activity at recombinant human CYP3A5 expressed in bactosomes assessed as intrinsic clearance by measuring ratio of Vmax/Km for 2-O-demethylation assessed per pmol protein; assay type: ADME; conditions: recombinant enzyme; method in brief: as §3
[16] = Substrate activity at CYP450 in human liver microsomes with NADPH-generating system assessed as CYP-mediated benzoic acid (6R,7S)-2,6,10-trihydroxy-1,3,11,12-tetramethoxy-6,7-dimethyl-5,6,7,8-tetrahydro-dibenzo[a,c]cycloocten-5-yl ester formation at 5 uM after 25 mins in presence of CYP inhibitor ABT; assay type: ADME
Method in brief: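 Substrate at 5 μM in pooled HLM (0.2 mg protein/mL) with NADPH-generating system in 100 mM phosphate pH 7.4, 37 °C, with or without inhibitor: ketoconazole 1 μM for CYP3A. CYP3cide 1 μM and ABT 500 μM were preincubated with NADPH-generating system at 37 °C for 25 min. Metabolite quantified by UFLC-DAD. Three experiments in duplicate.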

[17] = substrate: COc1cc2c(c(OC)c1OC)-c1c(cc(O)c(OC)c1OC)C[C@H](C)[C@](C)(O)[C@H]2OC(=O)c1ccccc1; experiment: Substrate activity at recombinant human CYP3A5 expressed in bactosomes assessed as Km for 2-O-demethylation after 5 mins by Eadie-Hofstee plot method; assay type: ADME
Method in brief: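 Bactosome rhCYP3A5 (20 nM, coexpressed with human NADPH-P450 reductase) incubated 5 min at 37 °C with substrate 2–200 μM in 100 mM potassium phosphate pH 7.4 with NADPH-generating system, final methanol 1%. Reaction stopped with ice-cold methanol. Metabolite measured by UFLC-DAD. Apparent Km from nonlinear regression, plotted as Eadie–Hofstee. Three independent experiments in duplicate, mean ± SD.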

T1 sequence (P08684 whole entry): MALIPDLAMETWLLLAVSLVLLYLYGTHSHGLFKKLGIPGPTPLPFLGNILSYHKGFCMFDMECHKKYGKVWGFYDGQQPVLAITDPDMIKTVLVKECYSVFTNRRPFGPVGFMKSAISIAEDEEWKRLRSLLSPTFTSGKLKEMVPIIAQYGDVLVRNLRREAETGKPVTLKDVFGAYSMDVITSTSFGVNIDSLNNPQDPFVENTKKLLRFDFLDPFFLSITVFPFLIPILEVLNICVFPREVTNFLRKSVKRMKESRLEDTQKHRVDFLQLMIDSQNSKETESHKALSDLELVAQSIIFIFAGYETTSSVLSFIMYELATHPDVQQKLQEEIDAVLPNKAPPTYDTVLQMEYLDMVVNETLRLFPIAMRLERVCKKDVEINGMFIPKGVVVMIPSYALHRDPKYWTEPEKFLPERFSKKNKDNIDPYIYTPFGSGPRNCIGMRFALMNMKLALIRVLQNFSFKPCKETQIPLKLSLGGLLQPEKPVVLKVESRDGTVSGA
Chain of Cytochrome P450 3A5 (Homo sapiens, UniProt P20815, F210L) (P20815 whole entry F210L): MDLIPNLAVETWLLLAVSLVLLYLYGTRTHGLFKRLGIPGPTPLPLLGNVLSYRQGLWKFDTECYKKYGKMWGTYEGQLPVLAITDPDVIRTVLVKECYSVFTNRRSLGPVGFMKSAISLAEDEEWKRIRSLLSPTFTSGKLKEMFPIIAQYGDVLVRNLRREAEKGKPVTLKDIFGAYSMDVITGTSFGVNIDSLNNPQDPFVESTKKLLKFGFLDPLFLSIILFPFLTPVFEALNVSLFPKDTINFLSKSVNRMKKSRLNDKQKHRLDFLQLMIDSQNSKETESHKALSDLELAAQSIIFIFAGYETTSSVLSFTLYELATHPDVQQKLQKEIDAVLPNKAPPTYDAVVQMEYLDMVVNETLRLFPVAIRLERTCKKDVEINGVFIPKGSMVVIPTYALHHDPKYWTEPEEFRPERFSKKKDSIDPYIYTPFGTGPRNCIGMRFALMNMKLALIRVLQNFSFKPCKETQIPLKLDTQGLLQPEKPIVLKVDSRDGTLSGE
Chain of Cytochrome P450 3A4 (Homo sapiens, UniProt P08684, L210F) (P08684 2-503 L210F limits assumed): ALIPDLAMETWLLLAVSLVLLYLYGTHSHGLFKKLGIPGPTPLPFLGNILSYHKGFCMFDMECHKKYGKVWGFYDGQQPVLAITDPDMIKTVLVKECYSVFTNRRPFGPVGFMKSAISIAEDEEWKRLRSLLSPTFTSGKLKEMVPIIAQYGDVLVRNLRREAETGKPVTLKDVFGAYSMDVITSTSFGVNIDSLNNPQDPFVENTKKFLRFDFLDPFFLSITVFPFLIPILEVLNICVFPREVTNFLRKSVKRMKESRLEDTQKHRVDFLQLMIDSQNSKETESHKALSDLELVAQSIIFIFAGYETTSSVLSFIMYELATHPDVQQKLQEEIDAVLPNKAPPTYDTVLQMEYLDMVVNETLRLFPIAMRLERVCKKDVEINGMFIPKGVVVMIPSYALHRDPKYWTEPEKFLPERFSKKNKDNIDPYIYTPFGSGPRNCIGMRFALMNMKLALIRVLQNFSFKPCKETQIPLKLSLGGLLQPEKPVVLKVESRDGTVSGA

Molecule	Drug metabolism (Cytochrome P450 3A4 [1])	Drug metabolism (Cytochrome P450 3A5 [2])	further results
COc1cc2c(c(OC)c1OC)-c1c(cc3c(c1OC)OCO3)C[C@H](C)[C@@](C)(O)C2OC(=O)c1ccccc1 (stereo partly specified)	Metabolite_Notdetected	Metabolite_Notdetected	
COc1cc2c(c(OC)c1OC)-c1c(cc(OC)c(OC)c1OC)C[C@](C)(O)[C@@H](C)C2 [SCHIZANDRIN]	>= 30 pmol/min	1 to 3 pmol/min	
COc1cc2c(c(OC)c1OC)-c1c(cc(OC)c(OC)c1OC)C[C@H](C)[C@H](C)C2 [SCHISANDRIN A]	16 to 29 pmol/min	10 to 15 pmol/min	
COc1c2c(cc3c1-c1c(cc4c(c1OC)OCO4)C[C@H](C)[C@H](C)C3)OCO2 [SCHISANDRIN C]	Metabolite_Notdetected	Metabolite_Notdetected	
COc1cc2c(c(OC)c1OC)-c1c(cc(O)c(OC)c1OC)C[C@H](C)[C@](C)(O)[C@H]2OC(=O)c1ccccc1	1 to 3 pmol/min	>= 30 pmol/min	Drug metabolism (Cytochrome P450 3A5 [3]): Metabolite_Detected; Vmax [4]: 248.5 pmol/min/mg; Ratio (Cytochrome P450 3A4 [5]): 0.46 µL/min/pmol; fold change (FC) (Cytochrome P450 3A5 [6]): 2.1; Km [7]: 4.95 µM; microsomal CLint [8]: 50.2 µL/min/mg; Drug metabolism [9]: Metabolite_Notdetected; Drug metabolism (Cytochrome P450 3A5 [10]): Metabolite_Detected; Drug metabolism [11]: Metabolite_Notdetected; Activity (HepG2): Non-Toxic; Drug metabolism (Cytochrome P450 3A5 [12]): 23.2 to 159 pmol/min/mg; fold change (FC) (Cytochrome P450 3A4 [13]): 2.6; Drug metabolism [14]: Metabolite_Notdetected; Ratio (Cytochrome P450 3A5 [15]): 10.7 µL/min/pmol; Drug metabolism [16]: Metabolite_Notdetected
C/C=C(/C)C(=O)OC1c2cc(OC)c(OC)c(OC)c2-c2c(cc3c(c2OC)OCO3)C[C@H](C)[C@@]1(C)O (stereo partly specified)	Metabolite_Notdetected	Metabolite_Notdetected	
COc1c(O)cc2c(c1OC)-c1c(cc(O)c(OC)c1OC)C(O)[C@@H](C)[C@@H](C)C2 (stereo partly specified)	4 to 9 pmol/min	1 to 3 pmol/min	
COc1cc2c(c(OC)c1OC)-c1c(cc3c(c1OC)OCO3)C[C@H](C)[C@@](C)(O)C2 [BESIGOMSIN]	10 to 15 pmol/min	1 to 3 pmol/min	
COc1cc2c(c(OC)c1OC)-c1c(cc3c(c1OC)OCO3)C(OC(=O)c1ccccc1)[C@](C)(O)[C@@H](C)C2 (stereo partly specified)	4 to 9 pmol/min	1 to 3 pmol/min	
COc1cc2c(c(OC)c1OC)-c1c(cc3c(c1OC)OCO3)C[C@H](C)[C@H](C)C2 [WUWEIZISU B]	Metabolite_Notdetected	Metabolite_Notdetected	
COc1cc2c(c(OC)c1OC)-c1c(cc3c(c1OC)OCO3)C[C@H](C)[C@@](C)(O)C2O (stereo partly specified)	4 to 9 pmol/min	1 to 3 pmol/min	
COc1cc2c(c(O)c1OC)-c1c(cc(OC)c(OC)c1OC)C[C@H](C)[C@H](C)C2	10 to 15 pmol/min	4 to 9 pmol/min	
B1			Km [17]: 5.9 µM; Vmax [17]: 6.34e-05 µmol/min
